Experimental findings from ChEMBL document CHEMBL1154099, “Synthesis and evaluation of in vitro anti-microbial and anti-tubercular activity of 2-styryl benzimidazoles” (2009) are described below.

Holding throughout (assay type): functional
The test system of experiment [1] is Staphylococcus aureus. The experiment in a line: Antibacterial activity against Staphylococcus aureus ATCC 25923 after 18 to 20 hrs by twofold tube dilution method. In outline: (§1)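 Bacterial cultures grown 18–24 h at 37 ± 1 °C in Mueller–Hinton Broth. Testing by twofold tube dilution in Mueller–Hinton Broth, pH 7.4. Inoculated broth-only tubes served as controls. MIC taken as the lowest concentration preventing visible growth.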

In experiment [2] the test system is Enterococcus faecalis. As to the kind of experiment: Antibacterial activity against Enterococcus faecalis ATCC 29212 after 18 to 20 hrs by twofold tube dilution method. In a few lines:
as §1

Experiment [3] concerns Klebsiella pneumoniae. The experiment in a line: Antibacterial activity against Klebsiella pneumoniae ATCC 13883 after 18 to 20 hrs by twofold tube dilution method. In outline: as §1
In experiment [4] the test system is Escherichia coli. The experiment in a line: Antibacterial activity against Escherichia coli ATCC 25922 after 18 to 20 hrs by twofold tube dilution method. In a few lines:
as §1

For experiment [5], the system named is Candida albicans. As to the kind of experiment: Antifungal activity against Candida albicans ATCC 10145 after 48 hrs by twofold tube dilution method. The settings on record: ATCC 10145, 48 h. In outline: (§2)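 Fungi maintained in Sabouraud Dextrose Broth for 48 h at 25 ± 1 °C. Testing by twofold dilution in Sabouraud Dextrose Broth, pH 7.4, with DMSO stocks serially diluted from 125 to 1 µg/ml. Inoculated broth-only tubes served as controls. After 48 h at 25 ± 1 °C, the last tube showing no growth was recorded as the MIC.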

Experiment [6] concerns Aspergillus fumigatus. The experiment in a line: Antifungal activity against Aspergillus fumigatus after 48 hrs by twofold tube dilution method. In a few lines: as §2
For experiment [7], the system named is Mycobacterium tuberculosis. The experiment in a line: Antitubercular activity against Mycobacterium tuberculosis H37Rv by microplate alamar blue assay. In a few lines: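 M. tuberculosis H37Rv, with compounds that reached at least 90% inhibition in the primary screen. Serial dilution to lower concentrations, microplate Alamar blue assay. MIC taken as the lowest inhibitory concentration. Streptomycin used as reference.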
For orientation: Alamar Blue is a resazurin reagent that responds to reducing activity.

The test system of experiment [8] is Mycobacterium tuberculosis. As to the kind of experiment: Antitubercular activity against Mycobacterium tuberculosis H37Rv at 7.25 ug/ml by microplate alamar blue assay. In a few lines: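 M. tuberculosis H37Rv (ATCC 27294) in BACTEC 12B medium, broth microdilution with microplate Alamar blue read-out. Primary screen at a single concentration of 7.25 µg/ml. Result expressed as percent inhibition.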

Converted amounts (≈) assume the structure as drawn.

For the compound `Oc1cccc(/C=C/c2nc3cc(Br)ccc3[nH]2)c1`, the MIC (as a rule, the lowest concentration that inhibits growth of the organism) in experiment [1] amounted to 1 µg/mL (≈ 3.17 µM); in experiment [2], 1 µg/mL (≈ 3.17 µM); in experiment [3] it was 4 µg/mL (≈ 12.7 µM); in experiment [4], 4 µg/mL (≈ 12.7 µM); in experiment [5] it was 4 µg/mL (≈ 12.7 µM); in experiment [6] it was 8 µg/mL (≈ 25.4 µM). Moreover, the MIC in experiment [7] was over 75 µg/mL.
`Brc1ccc2[nH]c(/C=C/c3ccc4c(c3)OCO4)nc2c1`: the MIC in experiment [1] was determined as 8 µg/mL (≈ 23.3 µM); in experiment [2] it was 31.2 µg/mL (≈ 91.1 µM); in experiment [3], 16.1 µg/mL (≈ 47 µM); in experiment [4], 31.2 µg/mL (≈ 91.1 µM); in experiment [5], 31.2 µg/mL (≈ 91.1 µM); in experiment [6] it was 31.2 µg/mL (≈ 91.1 µM). In experiment [7], this compound had an MIC of over 75 µg/mL.
Take `O=[N+]([O-])c1ccc2[nH]c(/C=C/c3ccccc3)nc2c1`: the minimum inhibitory concentration (MIC) in experiment [1] amounted to 8 µg/mL (≈ 30.2 µM); in experiment [2], 31.2 µg/mL (≈ 118 µM); in experiment [3], 4 µg/mL (≈ 15.1 µM); in experiment [4] it was 31.2 µg/mL (≈ 118 µM); in experiment [5] it was 16.1 µg/mL (≈ 60.8 µM); in experiment [6], 16.1 µg/mL (≈ 60.8 µM). For the same compound, the MIC in experiment [7] was over 75 µg/mL.
For the compound `Cc1ccc(/C=C/c2nc3cc([N+](=O)[O-])ccc3[nH]2)cc1`, the MIC in experiment [1] was 4 µg/mL (≈ 14.3 µM); in experiment [2], 16.1 µg/mL (≈ 57.7 µM); in experiment [3], 16.1 µg/mL (≈ 57.7 µM); in experiment [4] it was 62.5 µg/mL (≈ 224 µM); in experiment [5] it was 31.2 µg/mL (≈ 112 µM); in experiment [6], 31.2 µg/mL (≈ 112 µM). Further, the MIC in experiment [7] is over 75 µg/mL.
As for `Clc1ccc(/C=C/c2nc3cc(Br)ccc3[nH]2)c(Cl)c1`, the MIC came to 16.1 µg/mL (≈ 43.8 µM) in experiment [1]; 8 µg/mL (≈ 21.7 µM) in experiment [2]; 2 µg/mL (≈ 5.43 µM) in experiment [3]; 31.2 µg/mL (≈ 84.9 µM) in experiment [4]; 31.2 µg/mL (≈ 84.9 µM) in experiment [5]; 16.1 µg/mL (≈ 43.8 µM) in experiment [6]. Further, the MIC in experiment [7] was over 75 µg/mL. For the same compound, in experiment [8], the inhibition (usually the change of the read-out against control, counted positive when it falls) at 7.25 µg/mL was determined as 76%.
As for `Brc1ccc2[nH]c(/C=C/c3ccccc3)nc2c1`, the MIC stood at 2 µg/mL (≈ 6.69 µM) in experiment [1]; 16.1 µg/mL (≈ 53.9 µM) in experiment [2]; 31.2 µg/mL (≈ 104 µM) in experiment [3]; 16.1 µg/mL (≈ 53.9 µM) in experiment [4]; 8 µg/mL (≈ 26.7 µM) in experiment [5]; 8 µg/mL (≈ 26.7 µM) in experiment [6]. Moreover, in experiment [7], the MIC was over 75 µg/mL. This compound came in with an inhibition at 7.25 µg/mL in experiment [8] of 83%.
With `O=[N+]([O-])c1ccc2[nH]c(/C=C/c3ccc4c(c3)OCO4)nc2c1`, the MIC in experiment [1] stood at 31.2 µg/mL (≈ 101 µM); in experiment [2], 31.2 µg/mL (≈ 101 µM); in experiment [3], 62.5 µg/mL (≈ 202 µM); in experiment [4] it was 31.2 µg/mL (≈ 101 µM); in experiment [5], 16.1 µg/mL (≈ 52.1 µM); in experiment [6], 16.1 µg/mL (≈ 52.1 µM). In experiment [7], the MIC was over 75 µg/mL.
For the compound `O=[N+]([O-])c1ccc2[nH]c(/C=C/c3ccc(Cl)cc3Cl)nc2c1`, the MIC in experiment [1] came out at 31.2 µg/mL (≈ 93.5 µM); in experiment [2], 31.2 µg/mL (≈ 93.5 µM); in experiment [3], 62.5 µg/mL (≈ 187 µM); in experiment [4], 62.5 µg/mL (≈ 187 µM); in experiment [5] it was 16.1 µg/mL (≈ 48.2 µM); in experiment [6], 31.2 µg/mL (≈ 93.5 µM). The MIC in experiment [7] is over 75 µg/mL. The same compound registered an inhibition at 7.25 µg/mL in experiment [8] of 45%.
`COc1ccc(/C=C/c2nc3cc([N+](=O)[O-])ccc3[nH]2)cc1OC`: the MIC in experiment [1] came to 31.2 µg/mL (≈ 96.1 µM); in experiment [2] it was 31.2 µg/mL (≈ 96.1 µM); in experiment [3], 16.1 µg/mL (≈ 49.6 µM); in experiment [4], 31.2 µg/mL (≈ 96.1 µM); in experiment [5], 16.1 µg/mL (≈ 49.6 µM); in experiment [6], 31.2 µg/mL (≈ 96.1 µM). In experiment [7], this compound displayed an MIC of over 75 µg/mL.
For `COc1ccc(/C=C/c2nc3cc(Br)ccc3[nH]2)cc1OC`, the MIC was found to be 2 µg/mL (≈ 5.57 µM) in experiment [1]; 2 µg/mL (≈ 5.57 µM) in experiment [2]; 8 µg/mL (≈ 22.3 µM) in experiment [3]; 31.2 µg/mL (≈ 87 µM) in experiment [4]; 1 µg/mL (≈ 2.78 µM) in experiment [5]; 2 µg/mL (≈ 5.57 µM) in experiment [6]. The compound also yielded an MIC in experiment [7] of over 75 µg/mL. In addition, the inhibition at 7.25 µg/mL in experiment [8] stood at 54%.
Take `O=[N+]([O-])c1ccc2[nH]c(/C=C/c3cccc(O)c3)nc2c1`: the MIC was determined as 4 µg/mL (≈ 14.2 µM) in experiment [1]; 31.2 µg/mL (≈ 111 µM) in experiment [2]; 31.2 µg/mL (≈ 111 µM) in experiment [3]; 31.2 µg/mL (≈ 111 µM) in experiment [4]; 31.2 µg/mL (≈ 111 µM) in experiment [5]; 62.5 µg/mL (≈ 222 µM) in experiment [6]. This compound displayed an MIC in experiment [7] of over 75 µg/mL.
Take `Cc1ccc(/C=C/c2nc3cc(Br)ccc3[nH]2)cc1`: the MIC in experiment [1] worked out at 31.2 µg/mL (≈ 99.8 µM); in experiment [2] it was 31.2 µg/mL (≈ 99.8 µM); in experiment [3], 8 µg/mL (≈ 25.5 µM); in experiment [4], 16 µg/mL (≈ 51.1 µM); in experiment [5], 4 µg/mL (≈ 12.8 µM); in experiment [6] it was 8 µg/mL (≈ 25.5 µM). Also, the MIC in experiment [7] was over 75 µg/mL. The compound further had an inhibition at 7.25 µg/mL in experiment [8] of 63%.
Regarding `O=C(O)c1cn(C2CC2)c2cc(N3CCNCC3)c(F)cc2c1=O` [CIPROFLOXACIN], the values for the MIC in experiment [1], in experiment [2] and in experiment [3] were 0.78 µg/mL (≈ 2.35 µM), 0.7 µg/mL (≈ 2.11 µM) and 0.19 µg/mL (≈ 0.573 µM), respectively.
As for `OC(Cn1cncn1)(Cn1cncn1)c1ccc(F)cc1F` [FLUCONAZOLE], the minimum inhibitory concentration (MIC) in experiment [5] and in experiment [6] was 2 µg/mL (≈ 6.53 µM) throughout.
`CN[C@@H]1[C@H](O[C@H]2[C@H](O[C@H]3[C@H](O)[C@@H](O)[C@H](N=C(N)N)[C@@H](O)[C@@H]3N=C(N)N)O[C@@H](C)[C@]2(O)C=O)O[C@@H](CO)[C@H](O)[C@H]1O` [STREPTOMYCIN] gave an inhibition at 7.25 µg/mL in experiment [8] of 100%.
